Common to all, as to format: functional, cell-based
Test [1] deals with Epithelial cell. Kind of test: (§1) Antiproliferative activity against mouse +SA mammary epithelial cells after 4 days by MTT assay. The essentials:
(§2)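 Highly malignant +SA mouse mammary epithelial cells kept in serum-free medium with 10 ng/mL EGF and 10 µg/mL insulin as mitogens. Seeded at 5 × 10⁴ cells/well, 6 wells/group, and fed medium containing compound at 0.01–1000 µM, compared with vehicle controls. After 4 days of culture, viable cell number was read by MTT colorimetric assay.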

Test [2] is described as follows: as §1. The note with it: Epithelial cell, 96 h. The essentials: as §2
Test [3] relates to Epithelial cell. The test can be described thus: Antiproliferative activity against mouse +SA mammary epithelial cells at 15 to 40 uM after 4 days by MTT assay. In outline: as §2
For orientation: Tetrazolium dyes change colour on reduction, which living cells bring about.

SMILES strings stand for the structures. Active and inactive are the calls of the source. The rule behind the calls is not given here.

The values below come from ChEMBL document CHEMBL1144722 (J Nat Prod, 2008).

Usually IC50 stands for the concentration that inhibits the measured activity by half. A low value points to inhibition by little substance.

For the compound `CC(=O)O[C@H]1/C=C(\C)CC/C=C(\C)CC[C@@H](C(C)C)/C=C/[C@@](C)(O)C1`, the outcome in test [1] was Active.

`C/C1=C\[C@H](OC(=O)NCCCl)C[C@](C)(O)/C=C/[C@H](C(C)C)CC/C(C)=C/CC1`: in test [1], the outcome was inactive.

`CC(=O)O[C@H]1/C=C(\C)CC[C@@H]2OC(=N)S[C@@]2(C)CC[C@@H](C(C)C)/C=C/[C@@](C)(O)C1`: the result in test [1] was inactive.

The compound `CC(C)=CCC/C(C)=C/CC/C(C)=C/CC[C@]1(C)CCc2cc(O)cc(C)c2O1` [DELTA-TOCOTRIENOL] came in with an IC50 in test [2] of 7 µM.

As to `CCNC(=O)O[C@H]1/C=C(\C)CC/C=C(\C)CC[C@@H](C(C)C)/C=C/[C@@](C)(O)C1`, the result in test [1] was inactive.

Turning to `C/C1=C\[C@H](OC(=O)NCc2ccccc2)C[C@](C)(O)/C=C/[C@H](C(C)C)CC/C(C)=C/CC1`, the result in test [1] was inactive.

`CC(=O)O[C@H]1/C=C(\C)CC/C=C(\C)[C@H](O)C[C@@H](C(C)C)/C=C/[C@@](C)(O)C1` returned an IC50 in test [2] of 30 µM. For the same compound, in test [3], the outcome was Active.

`CC(=O)O[C@H]1/C=C(\C)CC[C@H](O)[C@@](C)(SC#N)CC[C@@H](C(C)C)/C=C/[C@@](C)(O)C1`: in test [1], the result was inactive.

Consider `C/C1=C\C(=O)C[C@](C)(O)/C=C/[C@H](C(C)C)CC/C(C)=C/CC1`, for which the result in test [3] was inactive.

`C/C1=C/C(=O)C[C@](C)(O)/C=C/[C@H](C(C)C)CC/C(C)=C/CC1`: the outcome in test [3] was Active.

The compound `CC(=O)O[C@H]1/C=C(\C)CC/C=C(\C)[C@@H](O)C[C@@H](C(C)C)/C=C/[C@@](C)(O)C1` showed an IC50 in test [2] of 20 µM. Besides, in test [3], the outcome was Active.

As for `CC(=O)/C=C/C(CC/C(C)=C/CC/C(C)=C/C(C)=O)C(C)C` (stereo not given) [SECOCEMBRANOID], the IC50 in test [2] worked out at 15 µM. For the same compound, in test [3], the outcome was Active.
